Laboratory results taken from article PMC4787808 (Nucleic Acids Research, 2015).
“Also recorded” adds a separate entry of the source.

Tests used:
Leishmania = conditions: cited from earlier work
[1] = tested on: auditory outer hair cells (organ of Corti explants); assay: Toxicity assay in cochlear explants; assay type: cell-based, CBA/J mice
In short: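 Organ of Corti explants from postnatal day 2–3 CBA/J mice were kept in serum-free medium with supplement, BSA, glutamine and glucose, and pre-incubated about 48 h. They were then exposed to drug for 72 h, fixed in 4% PFA, permeabilised and stained with rhodamine phalloidin. Hair cells were counted apex to base under 50x oil and compared with a cytocochleogram database. Loss was reported as percent averaged over the whole explant length.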

[2] = tested on: intracellular L. donovani amastigotes; assay: Inhibition of L. donovani amastigotes in infected THP-1 macrophages; assay type: cell-based, Leishmania donovani; conditions: 1 μM, positive control
In short: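 THP-1 cells were differentiated with 25 ng/ml PMA for 24 h at 37°C, then infected with stationary-phase luciferase-expressing L. donovani promastigotes (5:1 parasite:macrophage) for 24 h and washed free of external parasites. Infected macrophages were trypsinised, checked by Giemsa stain and plated in triplicate (5 × 10^5 cells/ml). Compounds in medium with 1% DMSO were added for 48 h; lysates were read by Bright-Glo luminescence. Medium ± DMSO served as 0% inhibition; amphotericin B 1 μM was the positive control on each plate.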

[3] = tested on: L. tarentolae S30 translation (leishmanial ribosomes); assay: Cell-free inhibition of translation, L. tarentolae LEXSY system; assay type: biochemical, Leishmania tarentolae; conditions: relative to PAR
In short: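 Leishmania tarentolae cell-free LEXSY translation system driven by a pLEXSY-in-vitro2 vector encoding EGFP. Reactions with varied aminoglycoside concentrations ran 120 min at 26°C, and GFP fluorescence was read directly (ex 488, em 507 nm). Each curve used at least six concentrations. IC50 values came from concentration-response fits of at least three independent repeats.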

CNC(C)C1CCC(N)C(OC2C(N)CC(N)C(OC3OCC(C)(O)C(NC)C3O)C2O)O1 (centres unmarked) [Gentamicin]
anti-leishmanial activity (in words) (Leishmania): lack an anti-leishmanial activity

NC[C@@H]1O[C@H](O[C@H]2[C@@H](O)[C@H](O[C@@H]3[C@@H](O)[C@H](N)C[C@H](N)[C@H]3O[C@H]3O[C@H](CO)[C@@H](O)[C@H](O)[C@H]3N)O[C@@H]2CO)[C@H](N)[C@@H](O)[C@@H]1O [PAR, Paromomycin]
outer hair cell pathology, basal turn of explant ([1]; 10 μM, 72 h): intact
outer hair cell pathology, basal turn of explant ([1]; 22 μM, 72 h): significant loss of OHC; also recorded: partial destruction of outer hair cells
outer hair cell pathology, basal turn of explant ([1]; 33 μM, 72 h): complete destruction; also recorded: complete elimination of basal-turn outer hair cells
IC Coch50 (outer hair cell loss in cochlear explants) ([1]; murine explants, 72 h exposure): 30 µM

C[C@@H]1[C@H](O)[C@@H](C)/C=C/C=C/C=C/C=C/C=C/C=C/C=C/[C@H](O[C@@H]2O[C@H](C)[C@@H](O)[C@H](N)[C@@H]2O)C[C@@H]2O[C@](O)(C[C@@H](O)C[C@@H](O)[C@H](O)CC[C@@H](O)C[C@@H](O)CC(=O)O[C@H]1C)C[C@H](O)[C@H]2C(=O)O [Amphotericin B]
decrease in intracellular amastigotes [2]: > 90%

CN[C@@H]1[C@@H](O)[C@@H](O[C@@H]2[C@@H](O)[C@H](O[C@H]3O[C@H]([C@@H](C)O)[C@@H](O)[C@H](O)[C@H]3N)[C@@H](N)C[C@H]2N)OC[C@]1(C)O [G418, Geneticin]
times more potent in inhibiting leishmanial ribosomal translation than PAR [3]: 20 times
toxicity to auditory outer hair cells along entire length of explant (in words) ([1]; murine explants, 72 h): high toxicity
